Measurements taken from ChEMBL document CHEMBL3868627, “Radical scavenging and antibacterial activity of caffemides against gram positive, gram negative and clinical drug resistance bacteria” (Bioorg Med Chem Lett, 2016).

What was measured:
Staphylococcus aureus [1] = experiment: Antibacterial activity against Staphylococcus aureus ATCC 25923 measured after 24 hrs by serial dilution method; type: functional
[2] = test system: Mycolicibacterium smegmatis; experiment: Bactericidal activity against Mycobacterium smegmatis MC2 155 ATCC 700084 at >200 ug/ml measured after 6 and 24 hrs by serial dilution method relative to control; type: functional
Method in brief: (§1)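 Bacteria were exposed to test compound over a range of µg/ml concentrations. Viable bacteria were counted by colony forming unit (CFU) assay at set time points (6 h and 24 h for M. smegmatis and S. aureus strains), and untreated bacteria served as the control. Percentage of population killed was calculated relative to the untreated control. Values are means ± S.D of three independent trials.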

Staphylococcus aureus [3] = experiment: Bactericidal activity against Staphylococcus aureus ATCC 25923 at 50 ug/ml measured after 24 hrs by serial dilution method relative to control; type: functional
Staphylococcus aureus [4] = experiment: Bactericidal activity against methicillin-resistant Staphylococcus aureus ATCC 43300 at 50 ug/ml measured after 24 hrs by serial dilution method relative to control; type: functional; method in brief: as §1
[5] = test system: Mycolicibacterium smegmatis; experiment: Antibacterial activity against Mycobacterium smegmatis MC2 155 ATCC 700084 assessed as colony forming units at 10 ug/ml measured after 6 hrs by serial dilution method (reference value: 70 +/- 1.73 10^3CFU); type: functional; method in brief: as §1
[6] = test system: Mycolicibacterium smegmatis; experiment: Antibacterial activity against Mycobacterium smegmatis MC2 155 ATCC 700084 assessed as colony forming units at 100 ug/ml measured after 6 hrs by serial dilution method (reference value: 70 +/- 1.73 10^3CFU); type: functional; method in brief: as §1
[7] = test system: Mycolicibacterium smegmatis; experiment: Antibacterial activity against Mycobacterium smegmatis MC2 155 ATCC 700084 assessed as colony forming units at 200 ug/ml measured after 24 hrs by serial dilution method (reference value: 84 +/- 4.35 10^3CFU); type: functional; method in brief: as §1
[8] = test system: Mycolicibacterium smegmatis; experiment: Antibacterial activity against Mycobacterium smegmatis MC2 155 ATCC 700084 assessed as colony forming units at 300 ug/ml measured after 24 hrs by serial dilution method (reference value: 84 +/- 4.35 10^3CFU); type: functional; method in brief: as §1
Pseudomonas aeruginosa [9] = experiment: Antibacterial activity against Pseudomonas aeruginosa PAO1 ATCC 15692 assessed as colony forming units at 1 ug/ml measured after 1 hr by serial dilution method (reference value: 85.33 +/- 4.04 10^8CFU); type: functional
Pseudomonas aeruginosa [10] = experiment: Antibacterial activity against Pseudomonas aeruginosa PAO1 ATCC 15692 assessed as colony forming units at 10 ug/ml measured after 1 hr by serial dilution method (reference value: 85.33 +/- 4.04 10^8CFU); type: functional
Pseudomonas aeruginosa [11] = experiment: Antibacterial activity against Pseudomonas aeruginosa PAO1 ATCC 15692 assessed as colony forming units at 100 ug/ml measured after 1 hr by serial dilution method (reference value: 85.33 +/- 4.04 10^8CFU); type: functional
Pseudomonas aeruginosa [12] = experiment: Antibacterial activity against Pseudomonas aeruginosa PAO1 ATCC 15692 assessed as colony forming units at 1 ug/ml measured after 3 hr by serial dilution method (reference value: 141.66 +/- 7.5 10^8CFU); type: functional
Pseudomonas aeruginosa [13] = experiment: Antibacterial activity against Pseudomonas aeruginosa PAO1 ATCC 15692 assessed as colony forming units at 10 ug/ml measured after 3 hr by serial dilution method (reference value: 141.66 +/- 7.5 10^8CFU); type: functional
Pseudomonas aeruginosa [14] = experiment: Antibacterial activity against Pseudomonas aeruginosa PAO1 ATCC 15692 assessed as colony forming units at 50 ug/ml measured after 3 hr by serial dilution method (reference value: 141.66 +/- 7.5 10^8CFU); type: functional
Pseudomonas aeruginosa [15] = experiment: Antibacterial activity against Pseudomonas aeruginosa PAO1 ATCC 15692 assessed as colony forming units at 200 ug/ml measured after 3 hr by serial dilution method (reference value: 141.66 +/- 7.5 10^8CFU); type: functional
Pseudomonas aeruginosa [16] = experiment: Antibacterial activity against Pseudomonas aeruginosa PAO1 ATCC 15692 assessed as colony forming units at 300 ug/ml measured after 3 hr by serial dilution method (reference value: 141.66 +/- 7.5 10^8CFU); type: functional
Staphylococcus aureus [17] = experiment: Antibacterial activity against Staphylococcus aureus ATCC 25923 assessed as colony forming units at 1 ug/ml measured after 6 hrs by serial dilution method (reference value: 65.66 +/- 3.51 10^6CFU); type: functional
Staphylococcus aureus [18] = experiment: Antibacterial activity against Staphylococcus aureus ATCC 25923 assessed as colony forming units at 50 ug/ml measured after 6 hrs by serial dilution method (reference value: 65.66 +/- 3.51 10^6CFU); type: functional
Staphylococcus aureus [19] = experiment: Antibacterial activity against Staphylococcus aureus ATCC 25923 assessed as colony forming units at 200 ug/ml measured after 6 hrs by serial dilution method (reference value: 65.66 +/- 3.51 10^6CFU); type: functional
Staphylococcus aureus [20] = experiment: Antibacterial activity against Staphylococcus aureus ATCC 25923 assessed as colony forming units at 300 ug/ml measured after 6 hrs by serial dilution method (reference value: 65.66 +/- 3.51 10^6CFU); type: functional; method in brief: as §1
Staphylococcus aureus [21] = experiment: Antibacterial activity against Staphylococcus aureus ATCC 25923 assessed as colony forming units at 500 ug/ml measured after 6 hrs by serial dilution method (reference value: 65.66 +/- 3.51 10^6CFU); type: functional; method in brief: as §1
Staphylococcus aureus [22] = experiment: Antibacterial activity against Staphylococcus aureus ATCC 25923 assessed as colony forming units at 1 ug/ml measured after 24 hrs by serial dilution method (reference value: 77.66 +/- 5.13 10^6CFU); type: functional
Staphylococcus aureus [23] = experiment: Antibacterial activity against Staphylococcus aureus ATCC 25923 assessed as colony forming units at 10 ug/ml measured after 24 hrs by serial dilution method (reference value: 77.66 +/- 5.13 10^6CFU); type: functional
Staphylococcus aureus [24] = experiment: Antibacterial activity against Staphylococcus aureus ATCC 25923 assessed as colony forming units at 200 ug/ml measured after 24 hrs by serial dilution method (reference value: 77.66 +/- 5.13 10^6CFU); type: functional
Staphylococcus aureus [25] = experiment: Antibacterial activity against Staphylococcus aureus ATCC 25923 assessed as colony forming units at 300 ug/ml measured after 24 hrs by serial dilution method (reference value: 77.66 +/- 5.13 10^6CFU); type: functional
Staphylococcus aureus [26] = experiment: Antibacterial activity against methicillin-resistant Staphylococcus aureus ATCC 43300 assessed as colony forming units at 1 ug/ml measured after 6 hrs by serial dilution method (reference value: 64.33 +/- 3.51 10^6CFU); type: functional; method in brief: as §1
Staphylococcus aureus [27] = experiment: Antibacterial activity against methicillin-resistant Staphylococcus aureus ATCC 43300 assessed as colony forming units at 10 ug/ml measured after 24 hrs by serial dilution method (reference value: 74 +/- 2 10^6CFU); type: functional; method in brief: as §1
Staphylococcus aureus [28] = experiment: Antibacterial activity against methicillin-resistant Staphylococcus aureus ATCC 43300 assessed as colony forming units at 100 ug/ml measured after 24 hrs by serial dilution method (reference value: 74 +/- 2 10^6CFU); type: functional; method in brief: as §1
Pseudomonas aeruginosa [29] = experiment: Antibacterial activity against Pseudomonas aeruginosa PAO1 ATCC 15692 measured after 1 to 3 hrs by serial dilution method

## O=C(/C=C/c1ccc(O)c(O)c1)Nc1ccccc1Nc1ccccc1
Staphylococcus aureus [1]
  Activity: Dose-dependent effect
[2]
  Activity: 100%
Staphylococcus aureus [3]
  Activity: 68.2%
Staphylococcus aureus [4]
  Activity: 61.2%
[5]
  Activity: 38.33 ×10³ CFU
[6]
  Activity: 24.66 ×10³ CFU
[7]
  Activity: 0 ×10³ CFU
[8]
  Activity: 0 ×10³ CFU
Pseudomonas aeruginosa [9]
  Activity: 61 ×10⁸ CFU
Pseudomonas aeruginosa [10]
  Activity: 50.33 ×10⁸ CFU
Pseudomonas aeruginosa [11]
  Activity: 22.33 ×10⁸ CFU
Pseudomonas aeruginosa [12]
  Activity: 115.33 ×10⁸ CFU
Pseudomonas aeruginosa [13]
  Activity: 91.66 ×10⁸ CFU
Pseudomonas aeruginosa [14]
  Activity: 53.66 ×10⁸ CFU
Pseudomonas aeruginosa [15]
  Activity: 21.33 ×10⁸ CFU
Pseudomonas aeruginosa [16]
  Activity: 0 ×10⁸ CFU
Staphylococcus aureus [17]
  Activity: 42 ×10⁶ CFU
Staphylococcus aureus [18]
  Activity: 8.66 ×10⁶ CFU
Staphylococcus aureus [19]
  Activity: 0 ×10⁶ CFU
Staphylococcus aureus [20]
  Activity: 0 ×10⁶ CFU
Staphylococcus aureus [21]
  Activity: 0 ×10⁶ CFU
Staphylococcus aureus [22]
  Activity: 68.33 ×10⁶ CFU
Staphylococcus aureus [23]
  Activity: 40 ×10⁶ CFU
Staphylococcus aureus [24]
  Activity: 0 ×10⁶ CFU
Staphylococcus aureus [25]
  Activity: 0 ×10⁶ CFU
Staphylococcus aureus [26]
  Activity: 58 ×10⁶ CFU
Staphylococcus aureus [27]
  Activity: 41.66 ×10⁶ CFU
Staphylococcus aureus [28]
  Activity: 11.33 ×10⁶ CFU
Pseudomonas aeruginosa [29]
  Activity: Dose-dependent effect

## Cc1ccc(O)c(NC(=O)/C=C/c2ccc(O)c(O)c2)c1
Staphylococcus aureus [1]
  Activity: Dose-dependent effect
[2]
  Activity: 100%
Staphylococcus aureus [3]
  Activity: 89.6%
Staphylococcus aureus [4]
  Activity: 64.8%
[5]
  Activity: 42.66 ×10³ CFU
[6]
  Activity: 14.33 ×10³ CFU
[7]
  Activity: 15 ×10³ CFU
[8]
  Activity: 0 ×10³ CFU
Pseudomonas aeruginosa [9]
  Activity: 62 ×10⁸ CFU
Pseudomonas aeruginosa [10]
  Activity: 59.33 ×10⁸ CFU
Pseudomonas aeruginosa [11]
  Activity: 23.33 ×10⁸ CFU
Pseudomonas aeruginosa [12]
  Activity: 126 ×10⁸ CFU
Pseudomonas aeruginosa [13]
  Activity: 112 ×10⁸ CFU
Pseudomonas aeruginosa [14]
  Activity: 87 ×10⁸ CFU
Pseudomonas aeruginosa [15]
  Activity: 38.33 ×10⁸ CFU
Pseudomonas aeruginosa [16]
  Activity: 0 ×10⁸ CFU
Staphylococcus aureus [17]
  Activity: 26.33 ×10⁶ CFU
Staphylococcus aureus [18]
  Activity: 13.66 ×10⁶ CFU
Staphylococcus aureus [19]
  Activity: 4.66 ×10⁶ CFU
Staphylococcus aureus [20]
  Activity: 0 ×10⁶ CFU
Staphylococcus aureus [21]
  Activity: 0 ×10⁶ CFU
Staphylococcus aureus [22]
  Activity: 75.66 ×10⁶ CFU
Staphylococcus aureus [23]
  Activity: 63 ×10⁶ CFU
Staphylococcus aureus [24]
  Activity: 0 ×10⁶ CFU
Staphylococcus aureus [25]
  Activity: 0 ×10⁶ CFU
Staphylococcus aureus [26]
  Activity: 61 ×10⁶ CFU
Staphylococcus aureus [27]
  Activity: 41.33 ×10⁶ CFU
Staphylococcus aureus [28]
  Activity: 15.66 ×10⁶ CFU
Pseudomonas aeruginosa [29]
  Activity: Dose-dependent effect
